Here are results for three compounds from ChEMBL document CHEMBL1152541, “Staurosporine tethered peptide ligands that target cAMP-dependent protein kinase (PKA): optimization and selectivity profiling” (Bioorg Med Chem, 2009).

Experiment [1] has as its target RAC-beta serine/threonine-protein kinase (Homo sapiens) (UniProt P31751). Briefly: Binding affinity to human AKT2 at 500 nM by cell-based competition binding assay relative to control in presence of DTT. The procedure, abridged: (§1)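 Kinase binding profiling ran on a commercial (Ambit) competitive binding screen against a panel of 90 kinases. The screen used reducing conditions with 7.5 mM DTT. To withstand the DTT, the bivalent ligand was tested as its amide isostere, with the disulfide replaced. A staurosporine derivative carrying a 3 β-alanine linker was run as the reference compound.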

The target in experiment [2] is Serine/threonine-protein kinase pim-2 (Homo sapiens) (UniProt Q9P1W9). Briefly: Binding affinity to human PIM2 at 500 nM by cell-based competition binding assay relative to control in presence of DTT.
Sequence of Serine/threonine-protein kinase pim-2 (Homo sapiens) (Q9P1W9 whole entry, looked up): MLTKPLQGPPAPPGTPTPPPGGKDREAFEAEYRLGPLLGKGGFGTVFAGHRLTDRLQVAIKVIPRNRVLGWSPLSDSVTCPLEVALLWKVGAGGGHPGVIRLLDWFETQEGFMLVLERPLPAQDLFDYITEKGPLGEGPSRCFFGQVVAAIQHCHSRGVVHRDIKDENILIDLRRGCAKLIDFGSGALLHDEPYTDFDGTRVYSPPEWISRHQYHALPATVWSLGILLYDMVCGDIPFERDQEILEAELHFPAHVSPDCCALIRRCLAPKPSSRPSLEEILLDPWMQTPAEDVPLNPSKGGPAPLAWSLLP
Experiment [3] has as its target Angiopoietin-1 receptor (Homo sapiens) (UniProt Q02763). Briefly: Binding affinity to human TIE2 at 500 nM by cell-based competition binding assay relative to control in presence of DTT.
Experiment [4] deals with Epidermal growth factor receptor (Homo sapiens) (UniProt P00533). Briefly: Binding affinity to human EGFR at 500 nM by cell-based competition binding assay relative to control in presence of DTT. The procedure, abridged: (§2)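 Commercial (Ambit) competitive kinase-binding panel of 90 kinases measured the binding profile. Run under reducing conditions of 7.5 mM DTT. Binding is expressed relative to control.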

Experiment [5] deals with T1, TGF-beta receptor type-1 (Homo sapiens) (UniProt P36897).
T1 sequence (whole entry): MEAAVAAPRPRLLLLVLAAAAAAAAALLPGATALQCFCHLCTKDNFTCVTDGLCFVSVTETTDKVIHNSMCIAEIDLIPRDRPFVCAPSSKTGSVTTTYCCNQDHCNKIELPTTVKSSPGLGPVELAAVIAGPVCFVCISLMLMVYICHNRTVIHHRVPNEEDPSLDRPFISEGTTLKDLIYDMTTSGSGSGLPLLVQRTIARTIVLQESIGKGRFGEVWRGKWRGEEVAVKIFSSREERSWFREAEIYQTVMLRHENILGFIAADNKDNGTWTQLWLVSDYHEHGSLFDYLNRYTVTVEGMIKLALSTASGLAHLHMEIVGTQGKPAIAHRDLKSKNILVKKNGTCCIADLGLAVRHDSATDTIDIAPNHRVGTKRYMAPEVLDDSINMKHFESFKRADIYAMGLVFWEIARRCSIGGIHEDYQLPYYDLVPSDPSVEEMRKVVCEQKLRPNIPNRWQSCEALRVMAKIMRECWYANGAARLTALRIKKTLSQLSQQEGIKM
Description: Binding affinity to human TGFBR1 at 500 nM by cell-based competition binding assay relative to control in presence of DTT.

Experiment [6] concerns the target cAMP-dependent protein kinase catalytic subunit alpha (Homo sapiens) (UniProt P17612). Briefly: Binding affinity to human PKACalpha at 500 nM by cell-based competition binding assay relative to control in presence of DTT.
For experiment [7], the system named is Epidermal growth factor receptor (Homo sapiens), P00533 [L858R]. Description: Binding affinity to human EGFR L858R mutant at 500 nM by cell-based competition binding assay relative to control in presence of DTT. Summed up: as §2
The target of experiment [8] is Tyrosine-protein kinase JAK2 (Homo sapiens) (UniProt O60674). Description: Binding affinity to human JAK2 kinase domain 2 at 200 nM by cell-based competition binding assay relative to control in presence of DTT. The procedure, abridged:
(§3)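 Competition binding screen (Ambit) across a panel of 90 kinases, scoring test ligand displacement of each kinase's binding relative to control. The screen ran under reducing conditions with 7.5 mM DTT.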

The target in experiment [9] is Cyclin-dependent kinase 3 (Homo sapiens) (UniProt Q00526). Briefly: Binding affinity to human CDK3 at 200 nM by cell-based competition binding assay relative to control in presence of DTT. The procedure, abridged: as §1
Sequence of Cyclin-dependent kinase 3 (Homo sapiens) (Q00526 whole entry, looked up): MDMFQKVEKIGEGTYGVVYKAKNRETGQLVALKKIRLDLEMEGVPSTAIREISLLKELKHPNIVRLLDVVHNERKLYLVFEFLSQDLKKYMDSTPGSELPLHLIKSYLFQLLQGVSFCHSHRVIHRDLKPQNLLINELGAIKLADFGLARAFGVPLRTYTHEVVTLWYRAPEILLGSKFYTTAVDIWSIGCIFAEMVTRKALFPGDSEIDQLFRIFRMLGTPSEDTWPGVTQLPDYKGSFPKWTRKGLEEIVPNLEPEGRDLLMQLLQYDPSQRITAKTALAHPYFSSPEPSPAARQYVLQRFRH
Experiment [10] has as its target Mitogen-activated protein kinase 11 (Homo sapiens) (UniProt Q15759). Briefly: Binding affinity to human p38beta at 200 nM by cell-based competition binding assay relative to control in presence of DTT.
The target in experiment [11] is Aurora kinase B (Homo sapiens) (UniProt Q96GD4). Description: Binding affinity to human aurora kinase B at 200 nM by cell-based competition binding assay relative to control in presence of DTT.
The target of experiment [12] is Mitogen-activated protein kinase 10 (Homo sapiens) (UniProt P53779). Briefly: Binding affinity to human JNK3 at 50 nM by cell-based competition binding assay relative to control in presence of DTT. Summed up: as §3
Sequence of Mitogen-activated protein kinase 10 (Homo sapiens) (P53779 whole entry): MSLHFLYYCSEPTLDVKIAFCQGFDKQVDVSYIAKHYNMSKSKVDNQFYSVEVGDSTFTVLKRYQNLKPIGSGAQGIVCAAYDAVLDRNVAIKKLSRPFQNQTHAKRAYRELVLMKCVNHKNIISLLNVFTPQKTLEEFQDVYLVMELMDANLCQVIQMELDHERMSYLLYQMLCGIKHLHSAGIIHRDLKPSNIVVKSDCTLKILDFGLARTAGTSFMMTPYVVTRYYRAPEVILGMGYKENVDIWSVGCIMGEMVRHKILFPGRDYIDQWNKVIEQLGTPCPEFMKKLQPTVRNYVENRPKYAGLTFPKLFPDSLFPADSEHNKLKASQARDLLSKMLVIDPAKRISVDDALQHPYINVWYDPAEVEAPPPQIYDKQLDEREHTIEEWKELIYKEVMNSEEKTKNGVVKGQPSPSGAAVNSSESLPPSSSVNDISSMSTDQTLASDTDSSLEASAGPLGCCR
Experiment [13] deals with cAMP-dependent protein kinase catalytic subunit alpha (Homo sapiens) (UniProt P17612). Description: Binding affinity to human PKACalpha at 50 nM by cell-based competition binding assay relative to control in presence of DTT.
Experiment [14] deals with Platelet-derived growth factor receptor beta (Homo sapiens) (UniProt P09619). Description: Binding affinity to human PDGFRbeta at 50 nM by cell-based competition binding assay relative to control in presence of DTT.
Experiment [15] deals with Macrophage colony-stimulating factor 1 receptor (Homo sapiens) (UniProt P07333). Briefly: Binding affinity to human CSF1R at 50 nM by cell-based competition binding assay relative to control in presence of DTT. The procedure, abridged: as §2
The target of experiment [16] is Serine/threonine-protein kinase PLK3 (Homo sapiens) (UniProt Q9H4B4). Briefly: Binding affinity to human PLK3 at 50 nM by cell-based competition binding assay relative to control in presence of DTT.
Sequence of Serine/threonine-protein kinase PLK3 (Homo sapiens) (Q9H4B4 whole entry, looked up): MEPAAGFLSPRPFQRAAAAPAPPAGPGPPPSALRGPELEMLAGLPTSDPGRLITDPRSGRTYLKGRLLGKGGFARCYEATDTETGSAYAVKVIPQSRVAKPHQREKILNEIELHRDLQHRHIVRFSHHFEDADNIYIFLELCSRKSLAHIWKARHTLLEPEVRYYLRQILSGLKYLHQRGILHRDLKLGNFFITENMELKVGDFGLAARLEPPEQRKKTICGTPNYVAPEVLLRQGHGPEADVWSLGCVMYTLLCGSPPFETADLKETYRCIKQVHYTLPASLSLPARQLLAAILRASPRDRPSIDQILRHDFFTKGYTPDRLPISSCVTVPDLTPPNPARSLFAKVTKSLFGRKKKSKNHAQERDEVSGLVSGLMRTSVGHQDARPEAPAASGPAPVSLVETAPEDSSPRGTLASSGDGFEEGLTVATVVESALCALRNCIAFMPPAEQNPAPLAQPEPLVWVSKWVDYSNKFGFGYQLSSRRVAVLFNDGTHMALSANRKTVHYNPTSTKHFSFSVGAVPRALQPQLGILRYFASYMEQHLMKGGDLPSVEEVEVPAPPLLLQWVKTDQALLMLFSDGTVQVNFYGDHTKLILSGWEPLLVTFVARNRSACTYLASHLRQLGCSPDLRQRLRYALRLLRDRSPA
Experiment [17] concerns the target T2, 3-phosphoinositide-dependent protein kinase 1 (Homo sapiens) (UniProt O15530).
T2 sequence (whole entry): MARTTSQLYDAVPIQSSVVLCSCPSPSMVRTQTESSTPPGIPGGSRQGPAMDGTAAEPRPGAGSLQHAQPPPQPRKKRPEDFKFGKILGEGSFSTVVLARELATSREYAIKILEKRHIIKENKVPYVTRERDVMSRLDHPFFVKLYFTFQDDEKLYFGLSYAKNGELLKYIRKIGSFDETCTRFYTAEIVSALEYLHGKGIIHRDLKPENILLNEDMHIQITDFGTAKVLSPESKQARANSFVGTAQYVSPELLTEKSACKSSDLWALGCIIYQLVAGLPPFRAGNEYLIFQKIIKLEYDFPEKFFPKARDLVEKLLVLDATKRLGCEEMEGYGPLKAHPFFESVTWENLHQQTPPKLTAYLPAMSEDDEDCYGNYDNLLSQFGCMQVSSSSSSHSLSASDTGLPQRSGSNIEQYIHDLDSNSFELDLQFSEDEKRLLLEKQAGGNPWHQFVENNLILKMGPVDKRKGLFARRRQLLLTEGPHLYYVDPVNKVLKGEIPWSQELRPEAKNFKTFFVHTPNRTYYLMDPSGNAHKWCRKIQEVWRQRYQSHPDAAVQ
Briefly: Binding affinity to human PDPK1 at 50 nM by cell-based competition binding assay relative to control in presence of DTT.

Structures are written as SMILES. *1 amine or outer side, *2 acyl side, *3 side chain or, on linkers, in order; H or OH if unused. Where a SMILES comes first, the peptide text is derived from it. Bridges are numbered along the chain shown (N, C = ends). [ ]: non-standard residue; d: D form. The star is where a group is joined. Staurosporine = CO[C@@H]1[C@H](N(C)*)C[C@H]2O[C@]1(C)n1c3ccccc3c3c4c(c5c6ccccc6n2c5c31)C(=O)NC4; Suc = O=C(CCC(=O)[*:2])[*:1]; Dap = NC[C@H](N)C(=O)O; βAla = NCCC(=O)O

Sequence of RAC-beta serine/threonine-protein kinase (Homo sapiens) (P31751 whole entry): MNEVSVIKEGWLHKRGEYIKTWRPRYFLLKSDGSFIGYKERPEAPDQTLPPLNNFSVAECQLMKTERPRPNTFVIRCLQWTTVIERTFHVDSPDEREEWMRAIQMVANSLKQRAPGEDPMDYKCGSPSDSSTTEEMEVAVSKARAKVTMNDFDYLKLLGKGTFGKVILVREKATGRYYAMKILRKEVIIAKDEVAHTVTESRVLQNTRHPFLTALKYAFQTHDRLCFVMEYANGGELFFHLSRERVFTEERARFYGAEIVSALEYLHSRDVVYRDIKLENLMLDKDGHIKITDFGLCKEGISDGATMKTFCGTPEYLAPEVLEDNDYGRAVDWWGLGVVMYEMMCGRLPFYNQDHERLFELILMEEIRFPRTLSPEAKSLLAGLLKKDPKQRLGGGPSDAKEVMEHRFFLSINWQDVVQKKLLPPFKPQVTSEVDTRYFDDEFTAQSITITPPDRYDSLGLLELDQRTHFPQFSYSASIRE
Sequence of Angiopoietin-1 receptor (Homo sapiens) (Q02763 whole entry): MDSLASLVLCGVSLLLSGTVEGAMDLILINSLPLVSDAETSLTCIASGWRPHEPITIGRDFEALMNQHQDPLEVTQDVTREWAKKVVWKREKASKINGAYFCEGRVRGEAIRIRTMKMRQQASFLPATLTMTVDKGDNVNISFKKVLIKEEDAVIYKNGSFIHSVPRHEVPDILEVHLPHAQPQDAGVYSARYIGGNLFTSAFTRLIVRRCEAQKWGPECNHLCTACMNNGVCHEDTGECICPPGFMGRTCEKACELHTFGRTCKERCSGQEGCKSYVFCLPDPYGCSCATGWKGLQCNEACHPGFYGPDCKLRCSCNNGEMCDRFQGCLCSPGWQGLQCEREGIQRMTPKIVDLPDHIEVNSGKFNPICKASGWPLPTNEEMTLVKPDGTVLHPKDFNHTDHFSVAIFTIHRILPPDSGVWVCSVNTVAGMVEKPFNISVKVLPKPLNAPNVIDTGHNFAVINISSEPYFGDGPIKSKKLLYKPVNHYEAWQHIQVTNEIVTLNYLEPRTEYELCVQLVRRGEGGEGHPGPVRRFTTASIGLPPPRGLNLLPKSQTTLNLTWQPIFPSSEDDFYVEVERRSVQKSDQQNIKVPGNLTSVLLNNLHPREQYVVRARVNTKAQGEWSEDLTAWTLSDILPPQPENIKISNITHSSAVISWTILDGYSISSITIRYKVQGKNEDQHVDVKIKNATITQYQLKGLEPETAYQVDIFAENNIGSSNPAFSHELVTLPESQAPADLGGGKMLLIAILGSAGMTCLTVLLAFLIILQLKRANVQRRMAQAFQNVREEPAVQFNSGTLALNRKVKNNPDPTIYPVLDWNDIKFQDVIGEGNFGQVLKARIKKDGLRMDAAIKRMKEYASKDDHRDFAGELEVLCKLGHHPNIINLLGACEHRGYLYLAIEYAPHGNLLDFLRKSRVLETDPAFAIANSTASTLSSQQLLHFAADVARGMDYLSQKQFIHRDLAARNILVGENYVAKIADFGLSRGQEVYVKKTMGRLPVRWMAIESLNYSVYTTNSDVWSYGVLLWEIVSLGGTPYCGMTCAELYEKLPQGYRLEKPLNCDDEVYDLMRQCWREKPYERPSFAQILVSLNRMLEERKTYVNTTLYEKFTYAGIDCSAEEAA
Sequence of Tyrosine-protein kinase JAK2 (Homo sapiens) (O60674 whole entry, the tested form may be a part): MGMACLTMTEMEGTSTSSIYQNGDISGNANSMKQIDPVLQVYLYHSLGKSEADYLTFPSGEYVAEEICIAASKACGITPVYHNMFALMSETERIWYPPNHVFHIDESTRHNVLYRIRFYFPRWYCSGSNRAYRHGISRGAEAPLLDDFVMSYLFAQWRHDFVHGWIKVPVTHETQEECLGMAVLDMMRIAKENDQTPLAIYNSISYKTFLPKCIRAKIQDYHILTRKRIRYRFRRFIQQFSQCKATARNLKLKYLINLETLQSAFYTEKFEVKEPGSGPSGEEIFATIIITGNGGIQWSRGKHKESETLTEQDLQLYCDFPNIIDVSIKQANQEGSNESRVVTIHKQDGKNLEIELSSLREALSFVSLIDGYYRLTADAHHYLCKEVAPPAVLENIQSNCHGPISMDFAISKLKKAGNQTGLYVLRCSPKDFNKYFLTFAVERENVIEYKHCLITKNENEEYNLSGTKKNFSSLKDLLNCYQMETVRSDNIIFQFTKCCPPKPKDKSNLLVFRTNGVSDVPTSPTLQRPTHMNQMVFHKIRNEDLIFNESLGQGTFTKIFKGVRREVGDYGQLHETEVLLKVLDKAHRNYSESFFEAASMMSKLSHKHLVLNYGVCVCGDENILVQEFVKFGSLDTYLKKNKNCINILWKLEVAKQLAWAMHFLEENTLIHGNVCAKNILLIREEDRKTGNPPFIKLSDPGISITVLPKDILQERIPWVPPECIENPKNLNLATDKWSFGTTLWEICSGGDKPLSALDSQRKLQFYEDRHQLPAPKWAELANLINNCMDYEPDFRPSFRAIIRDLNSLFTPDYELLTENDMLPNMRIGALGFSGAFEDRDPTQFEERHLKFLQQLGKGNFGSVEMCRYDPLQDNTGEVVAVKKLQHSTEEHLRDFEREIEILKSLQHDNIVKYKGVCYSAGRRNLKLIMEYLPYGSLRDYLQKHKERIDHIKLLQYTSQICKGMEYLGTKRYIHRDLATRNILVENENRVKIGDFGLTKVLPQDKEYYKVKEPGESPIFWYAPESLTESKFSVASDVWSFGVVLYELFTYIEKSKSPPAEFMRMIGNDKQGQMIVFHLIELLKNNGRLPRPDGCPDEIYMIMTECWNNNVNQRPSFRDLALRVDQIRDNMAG
Sequence of Mitogen-activated protein kinase 11 (Homo sapiens) (Q15759 whole entry): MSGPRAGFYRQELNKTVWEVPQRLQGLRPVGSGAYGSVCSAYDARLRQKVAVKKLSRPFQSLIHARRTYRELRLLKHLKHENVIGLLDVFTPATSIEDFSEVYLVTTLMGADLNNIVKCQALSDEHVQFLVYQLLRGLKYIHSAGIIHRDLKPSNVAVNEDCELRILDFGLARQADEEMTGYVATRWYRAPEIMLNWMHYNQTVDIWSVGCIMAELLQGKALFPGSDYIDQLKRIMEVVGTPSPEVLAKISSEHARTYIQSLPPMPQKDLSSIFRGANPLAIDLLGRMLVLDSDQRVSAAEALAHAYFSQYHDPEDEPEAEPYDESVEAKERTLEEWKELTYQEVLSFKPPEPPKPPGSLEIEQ

As to `CO[C@@H]1[C@H](N(C)C(=O)CCC(=O)NCCC(=O)NCCC(=O)NCCC(N)=O)C[C@H]2O[C@]1(C)n1c3ccccc3c3c4c(c5c6ccccc6n2c5c31)C(=O)NC4`, the Activity in [1] was found to be 37%; in experiment [2], 100%; in experiment [3], 38%; in experiment [4] it was 54%; in experiment [5], 75%; in [6], 52%. Further, in experiment [7], the Activity is 53%.

For `CO[C@@H]1[C@H](N(C)C(=O)CCC(=O)NCCC(=O)NCCC(=O)NCCC(=O)NCCC(=O)NCCC(=O)NCCC(=O)NCCC(=O)N[C@H]2CSSC[C@@H](C(=O)NCC(N)=O)NC(=O)CNC(=O)[C@H](Cc3ccccc3)NC(=O)[C@H](C(C)C)NC(=O)[C@H](CCCNC(=N)N)NC(=O)[C@H](Cc3ccccc3)NC(=O)[C@H](C(C)C)NC2=O)C[C@H]2O[C@]1(C)n1c3ccccc3c3c4c(c5c6ccccc6n2c5c31)C(=O)NC4` ({Staurosporine-Suc-βAla-βAla-βAla-βAla-βAla-βAla-βAla}-CVFRVFGCG-NH2; disulfide 1-8), the Activity in [8] is 4%; in experiment [9] it was 100%; in experiment [10] it was 100%; in experiment [11] it was 5.8%.

With `CO[C@@H]1[C@H](N(C)C(=O)CCC(=O)NCCC(=O)NCCC(=O)NCCC(=O)NCCC(=O)NCCC(=O)NCCC(=O)NCCC(=O)N[C@H]2CNC(=O)C[C@@H](C(N)=O)NC(=O)CNC(=O)[C@H](Cc3ccccc3)NC(=O)[C@H](C(C)C)NC(=O)[C@H](CCCNC(=N)N)NC(=O)[C@H](Cc3ccccc3)NC(=O)[C@H](C(C)C)NC2=O)C[C@H]2O[C@]1(C)n1c3ccccc3c3c4c(c5c6ccccc6n2c5c31)C(=O)NC4` ({Staurosporine-Suc-βAla-βAla-βAla-βAla-βAla-βAla-βAla}-[Dap]VFRVFGD-NH2; lactam 1-8), the Activity in experiment [12] was 85%; in experiment [13] it was 10%; in experiment [14], 23%; in [15], 83%; in [16], 98%; in experiment [17], 48%.
